Drawing on ChEMBL document CHEMBL4673184, “Synthesis and biological evaluation of S-lipidated lipopeptides of a connexin 43 channel inhibitory peptide” (RSC Med Chem, 2020), this text covers Activity for 20 compounds.

Activity calls are given as the source filed them. The calls are words filed in the database; no cut-off is given here. Where a SMILES comes first, the peptide text is derived from it. [ ]: non-standard residue; d: D form. The star is where a group is joined. Ethyl(2-stearoyloxy) = CCCCCCCCCCCCCCCCCC(=O)OCC*; Ethyl(2-palmitoyloxy) = CCCCCCCCCCCCCCCC(=O)OCC*; CH2CH2OBz(4-tBu) = CC(C)(C)c1ccc(C(=O)OCC*)cc1; Ethyl(2-decanoyloxy) = CCCCCCCCCC(=O)OCC*; Ethyl(2-butanoyloxy) = CCCC(=O)OCC*; Ethyl(2-OPiv) = CC(C)(C)C(=O)OCC*; Mpa = O=C(O)CCS

Gap junction alpha-1 protein (Homo sapiens), sequence (P17302 whole entry): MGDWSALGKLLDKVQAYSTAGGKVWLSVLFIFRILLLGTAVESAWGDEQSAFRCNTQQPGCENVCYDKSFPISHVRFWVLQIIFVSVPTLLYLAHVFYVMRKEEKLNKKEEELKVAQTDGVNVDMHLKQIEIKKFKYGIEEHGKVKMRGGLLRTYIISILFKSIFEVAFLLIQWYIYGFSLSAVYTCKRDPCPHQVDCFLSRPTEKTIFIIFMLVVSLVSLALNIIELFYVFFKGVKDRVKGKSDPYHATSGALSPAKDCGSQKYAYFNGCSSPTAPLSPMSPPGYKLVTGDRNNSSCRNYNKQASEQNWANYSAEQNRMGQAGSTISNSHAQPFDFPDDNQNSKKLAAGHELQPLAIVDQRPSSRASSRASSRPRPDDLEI

The target of the experiment is Gap junction alpha-1 protein (Homo sapiens) (UniProt P17302). Put plainly: Inhibition of Cx43 in hypoxic-acidic ion-shifted ringers solution-induced human cerebral microvascular endothelial cell model of ischaemic injury assessed as ATP release at 10 uM measured after 2 hrs by luciferin-luciferase based luminescence assay relative to control. The arrangement: scale not given: the % may be the effect or the level left. Put shortly:
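hCMVEC (passages 8-17) seeded at 2 x 10^6/well on collagen-I (1 µg/cm²) and grown 48 h to a confluent monolayer. Washed in NR, then exposed 2 h in HAIR (pH 6.6, N₂-bubbled, low Ca²⁺, K-gluconate/NMDG) containing peptide at 10 µM. Supernatant diluted 1:10 in firefly luciferase mix and read at 560 nm against an ATP standard (0-50 nM). Expressed as % of HAIR-only, mean of n=3.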
Turning to `CCCCCCCCCC(=O)OCCSC[C@H](NC(=O)[C@H](CCCCN)NC(=O)[C@H](CCC(=O)O)NC(=O)[C@@H](NC(=O)[C@@H]1CCCN1C(=O)[C@H](CCCNC(=N)N)NC(=O)[C@H](CO)NC(=O)[C@H](CC(C)C)NC(=O)[C@H](Cc1ccccc1)NC(=O)[C@H](CS)NC(=O)[C@H](CC(=O)O)NC(=O)[C@@H](N)C(C)C)[C@@H](C)O)C(=O)O` (H-VDCFLSRPTEKC(Ethyl(2-decanoyloxy))-OH), the outcome was inactive.

On to `CC(C)C[C@H](NC(=O)[C@H](Cc1ccccc1)NC(=O)[C@H](CS)NC(=O)[C@H](CC(=O)O)NC(=O)[C@@H](N)C(C)C)C(=O)N[C@@H](CO)C(=O)N[C@@H](CCCNC(=N)N)C(=O)N1CCC[C@H]1C(=O)N[C@H](C(=O)N[C@@H](CCC(=O)O)C(=O)N[C@@H](CCCCN)C(=O)N[C@@H](CSCCOC(=O)c1ccc(C(C)(C)C)cc1)C(=O)O)[C@@H](C)O` (H-VDCFLSRPTEKC(CH2CH2OBz(4-tBu))-OH), for which the outcome was inactive.

Regarding `CC(C)C[C@H](NC(=O)[C@H](Cc1ccccc1)NC(=O)[C@H](CS)NC(=O)[C@H](CC(=O)O)NC(=O)[C@@H](NC(=O)CCSCCOC(=O)c1ccc(C(C)(C)C)cc1)C(C)C)C(=O)N[C@@H](CO)C(=O)N[C@@H](CCCNC(=N)N)C(=O)N1CCC[C@H]1C(=O)N[C@H](C(=O)N[C@@H](CCC(=O)O)C(=O)N[C@@H](CCCCN)C(=O)N[C@H](C(=O)O)[C@@H](C)O)[C@@H](C)O` ([Mpa](CH2CH2OBz(4-tBu))VDCFLSRPTEKT-OH), the result was inactive.

In the case of `CCCCCCCCCC(=O)OCCSC[C@H](N)C(=O)N[C@@H](CC(=O)O)C(=O)N[C@@H](CS)C(=O)N[C@@H](Cc1ccccc1)C(=O)N[C@@H](CC(C)C)C(=O)N[C@@H](CO)C(=O)N[C@@H](CCCNC(=N)N)C(=O)N1CCC[C@H]1C(=O)N[C@H](C(=O)N[C@@H](CCC(=O)O)C(=O)N[C@@H](CCCCN)C(=O)N[C@H](C(=O)O)[C@@H](C)O)[C@@H](C)O` (H-C(Ethyl(2-decanoyloxy))DCFLSRPTEKT-OH), the outcome was inactive.

In the case of `CC(C)C[C@H](NC(=O)[C@H](Cc1ccccc1)NC(=O)[C@H](CS)NC(=O)[C@H](CC(=O)O)NC(=O)[C@@H](N)C(C)C)C(=O)N[C@@H](CO)C(=O)N[C@@H](CCCNC(=N)N)C(=O)N1CCC[C@H]1C(=O)N[C@@H](CSCCOC(=O)C(C)(C)C)C(=O)N[C@@H](CCC(=O)O)C(=O)N[C@@H](CCCCN)C(=O)N[C@H](C(=O)O)[C@@H](C)O` (H-VDCFLSRPC(Ethyl(2-OPiv))EKT-OH), the result was inactive.

For the compound `CCCC(=O)OCCSC[C@H](NC(=O)[C@@H](NC(=O)[C@@H]1CCCN1C(=O)[C@H](CCCNC(=N)N)NC(=O)[C@H](CO)NC(=O)[C@H](CC(C)C)NC(=O)[C@H](Cc1ccccc1)NC(=O)[C@H](CS)NC(=O)[C@H](CC(=O)O)NC(=O)[C@@H](N)C(C)C)[C@@H](C)O)C(=O)N[C@@H](CCCCN)C(=O)N[C@H](C(=O)O)[C@@H](C)O` (H-VDCFLSRPTC(Ethyl(2-butanoyloxy))KT-OH), the Activity is 32%.

Regarding `CCCCCCCCCCCCCCCC(=O)OCCSC[C@H](NC(=O)[C@H](CC(C)C)NC(=O)[C@H](Cc1ccccc1)NC(=O)[C@H](CS)NC(=O)[C@H](CC(=O)O)NC(=O)[C@@H](N)C(C)C)C(=O)N[C@@H](CCCNC(=N)N)C(=O)N1CCC[C@H]1C(=O)N[C@H](C(=O)N[C@@H](CCC(=O)O)C(=O)N[C@@H](CCCCN)C(=O)N[C@H](C(=O)O)[C@@H](C)O)[C@@H](C)O` (H-VDCFLC(Ethyl(2-palmitoyloxy))RPTEKT-OH), the result was inactive.

As for `CCCC(=O)OCCSC[C@H](NC(=O)[C@@H]1CCCN1C(=O)[C@H](CCCNC(=N)N)NC(=O)[C@H](CO)NC(=O)[C@H](CC(C)C)NC(=O)[C@H](Cc1ccccc1)NC(=O)[C@H](CS)NC(=O)[C@H](CC(=O)O)NC(=O)[C@@H](N)C(C)C)C(=O)N[C@@H](CCC(=O)O)C(=O)N[C@@H](CCCCN)C(=O)N[C@H](C(=O)O)[C@@H](C)O` (H-VDCFLSRPC(Ethyl(2-butanoyloxy))EKT-OH), the result was inactive.

For `CCCC(=O)OCCSC[C@H](NC(=O)[C@H](CCCCN)NC(=O)[C@H](CCC(=O)O)NC(=O)[C@@H](NC(=O)[C@@H]1CCCN1C(=O)[C@H](CCCNC(=N)N)NC(=O)[C@H](CO)NC(=O)[C@H](CC(C)C)NC(=O)[C@H](Cc1ccccc1)NC(=O)[C@H](CS)NC(=O)[C@H](CC(=O)O)NC(=O)[C@@H](N)C(C)C)[C@@H](C)O)C(=O)O` (H-VDCFLSRPTEKC(Ethyl(2-butanoyloxy))-OH), the result was inactive.

Regarding `CCCCCCCCCCCCCCCCCC(=O)OCCSC[C@H](NC(=O)[C@@H]1CCCN1C(=O)[C@H](CCCNC(=N)N)NC(=O)[C@H](CO)NC(=O)[C@H](CC(C)C)NC(=O)[C@H](Cc1ccccc1)NC(=O)[C@H](CS)NC(=O)[C@H](CC(=O)O)NC(=O)[C@@H](N)C(C)C)C(=O)N[C@@H](CCC(=O)O)C(=O)N[C@@H](CCCCN)C(=O)N[C@H](C(=O)O)[C@@H](C)O` (H-VDCFLSRPC(Ethyl(2-stearoyloxy))EKT-OH), the Activity was 102%.

In the case of `CCCCCCCCCC(=O)OCCSC[C@H](NC(=O)[C@H](CS)NC(=O)[C@H](CC(=O)O)NC(=O)[C@@H](N)C(C)C)C(=O)N[C@@H](CC(C)C)C(=O)N[C@@H](CO)C(=O)N[C@@H](CCCNC(=N)N)C(=O)N1CCC[C@H]1C(=O)N[C@H](C(=O)N[C@@H](CCC(=O)O)C(=O)N[C@@H](CCCCN)C(=O)N[C@H](C(=O)O)[C@@H](C)O)[C@@H](C)O` (H-VDCC(Ethyl(2-decanoyloxy))LSRPTEKT-OH), the outcome was inactive.

Turning to `CC(C)C[C@H](NC(=O)[C@H](Cc1ccccc1)NC(=O)[C@H](CS)NC(=O)[C@H](CC(=O)O)NC(=O)[C@@H](N)C(C)C)C(=O)N[C@@H](CO)C(=O)N[C@@H](CCCNC(=N)N)C(=O)N1CCC[C@H]1C(=O)N[C@H](C(=O)N[C@@H](CSCCOC(=O)c1ccc(C(C)(C)C)cc1)C(=O)N[C@@H](CCCCN)C(=O)N[C@H](C(=O)O)[C@@H](C)O)[C@@H](C)O` (H-VDCFLSRPTC(CH2CH2OBz(4-tBu))KT-OH), the outcome was inactive.

Regarding `CC(C)C[C@H](NC(=O)[C@H](Cc1ccccc1)NC(=O)[C@H](CS)NC(=O)[C@H](CC(=O)O)NC(=O)[C@@H](N)C(C)C)C(=O)N[C@@H](CSCCOC(=O)C(C)(C)C)C(=O)N[C@@H](CCCNC(=N)N)C(=O)N1CCC[C@H]1C(=O)N[C@H](C(=O)N[C@@H](CCC(=O)O)C(=O)N[C@@H](CCCCN)C(=O)N[C@H](C(=O)O)[C@@H](C)O)[C@@H](C)O` (H-VDCFLC(Ethyl(2-OPiv))RPTEKT-OH), the result was inactive.

Regarding `CC(C)C[C@H](NC(=O)[C@H](Cc1ccccc1)NC(=O)[C@H](CS)NC(=O)[C@H](CC(=O)O)NC(=O)[C@@H](N)C(C)C)C(=O)N[C@@H](CO)C(=O)N[C@@H](CCCNC(=N)N)C(=O)N1CCC[C@H]1C(=O)N[C@@H](CSCCOC(=O)c1ccc(C(C)(C)C)cc1)C(=O)N[C@@H](CCC(=O)O)C(=O)N[C@@H](CCCCN)C(=O)N[C@H](C(=O)O)[C@@H](C)O` (H-VDCFLSRPC(CH2CH2OBz(4-tBu))EKT-OH), the outcome was inactive.

Turning to `CCCCCCCCCCCCCCCCCC(=O)OCCSC[C@H](NC(=O)[C@H](CCCCN)NC(=O)[C@H](CCC(=O)O)NC(=O)[C@@H](NC(=O)[C@@H]1CCCN1C(=O)[C@H](CCCNC(=N)N)NC(=O)[C@H](CO)NC(=O)[C@H](CC(C)C)NC(=O)[C@H](Cc1ccccc1)NC(=O)[C@H](CS)NC(=O)[C@H](CC(=O)O)NC(=O)[C@@H](N)C(C)C)[C@@H](C)O)C(=O)O` (H-VDCFLSRPTEKC(Ethyl(2-stearoyloxy))-OH), the Activity was found to be 129%.

On to `CCCCCCCCCCCCCCCC(=O)OCCSCCC(=O)N[C@H](C(=O)N[C@@H](CC(=O)O)C(=O)N[C@@H](CS)C(=O)N[C@@H](Cc1ccccc1)C(=O)N[C@@H](CC(C)C)C(=O)N[C@@H](CO)C(=O)N[C@@H](CCCNC(=N)N)C(=O)N1CCC[C@H]1C(=O)N[C@H](C(=O)N[C@@H](CCC(=O)O)C(=O)N[C@@H](CCCCN)C(=O)N[C@H](C(=O)O)[C@@H](C)O)[C@@H](C)O)C(C)C` ([Mpa](Ethyl(2-palmitoyloxy))VDCFLSRPTEKT-OH), for which the outcome was inactive.

`CCCCCCCCCCCCCCCC(=O)OCCSC[C@H](NC(=O)[C@H](CS)NC(=O)[C@H](CC(=O)O)NC(=O)[C@@H](N)C(C)C)C(=O)N[C@@H](CC(C)C)C(=O)N[C@@H](CO)C(=O)N[C@@H](CCCNC(=N)N)C(=O)N1CCC[C@H]1C(=O)N[C@H](C(=O)N[C@@H](CCC(=O)O)C(=O)N[C@@H](CCCCN)C(=O)N[C@H](C(=O)O)[C@@H](C)O)[C@@H](C)O` (H-VDCC(Ethyl(2-palmitoyloxy))LSRPTEKT-OH): the result was inactive.

As for `CC1(C)[C@@H](OC(=O)CCC(=O)O)CC[C@]2(C)[C@H]3C(=O)C=C4[C@@H]5C[C@@](C)(C(=O)O)CC[C@]5(C)CC[C@@]4(C)[C@]3(C)CC[C@@H]12`, the Activity was 23.3%.

On to `CC(C)C[C@H](NC(=O)[C@H](Cc1ccccc1)NC(=O)[C@H](CS)NC(=O)[C@H](CC(=O)O)NC(=O)[C@@H](N)CSCCOC(=O)C(C)(C)C)C(=O)N[C@@H](CO)C(=O)N[C@@H](CCCNC(=N)N)C(=O)N1CCC[C@H]1C(=O)N[C@H](C(=O)N[C@@H](CCC(=O)O)C(=O)N[C@@H](CCCCN)C(=O)N[C@H](C(=O)O)[C@@H](C)O)[C@@H](C)O` (H-C(Ethyl(2-OPiv))DCFLSRPTEKT-OH), for which the result was inactive.

For `CCCCCCCCCC(=O)OCCSCCC(=O)N[C@H](C(=O)N[C@@H](CC(=O)O)C(=O)N[C@@H](CS)C(=O)N[C@@H](Cc1ccccc1)C(=O)N[C@@H](CC(C)C)C(=O)N[C@@H](CO)C(=O)N[C@@H](CCCNC(=N)N)C(=O)N1CCC[C@H]1C(=O)N[C@H](C(=O)N[C@@H](CCC(=O)O)C(=O)N[C@@H](CCCCN)C(=O)N[C@H](C(=O)O)[C@@H](C)O)[C@@H](C)O)C(C)C` ([Mpa](Ethyl(2-decanoyloxy))VDCFLSRPTEKT-OH), the result was inactive.
